Data as given in ChEMBL document CHEMBL1157095, “Antimalarial versus cytotoxic properties of dual drugs derived from 4-aminoquinolines and Mannich bases: interaction with DNA” (J Med Chem, 2010).
pIC50, pKd: −log10 of the molar value. Active and inactive are the calls of the source. The calls are words filed in the database; no cut-off is given here.

Assays:
Plasmodium falciparum [1] = test: Antiplasmodial activity against chloroquine-susceptible Plasmodium falciparum FCR3 infected in human erythrocytes assessed as inhibition of [3H]hypoxanthine uptake after 48 hrs; format: functional, organism-based
Procedure, shortened: (§1)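 Strains were cultured in A-positive human blood in RPMI 1640 with 10% human serum, 25 mM HEPES and 25 mM NaHCO3, under 10% O2/5% CO2/85% N2 at 37 °C. Microtests used 0.5% parasitemia and 1.5% hematocrit. Tritiated hypoxanthine (1 μCi/well) was added at time zero, then 48 h incubation, freeze-thaw, harvest and scintillation counting. IC50 was taken by nonlinear regression against drug-free controls.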

Plasmodium falciparum [2] = test: Antiplasmodial activity against chloroquine-susceptible Plasmodium falciparum D6 infected in human erythrocytes assessed as inhibition of [3H]hypoxanthine uptake after 48 hrs; format: functional, organism-based; procedure, shortened: as §1
Plasmodium falciparum [3] = test: Antiplasmodial activity against chloroquine-susceptible Plasmodium falciparum K14 infected in human erythrocytes assessed as inhibition of [3H]hypoxanthine uptake after 48 hrs; format: functional, organism-based; procedure, shortened: as §1
Plasmodium falciparum [4] = test: Antiplasmodial activity against chloroquine-susceptible Plasmodium falciparum W2 infected in human erythrocytes assessed as inhibition of [3H]hypoxanthine uptake after 48 hrs; format: functional, organism-based; procedure, shortened: as §1
Plasmodium falciparum [5] = test: Antiplasmodial activity against chloroquine-susceptible Plasmodium falciparum PA infected in human erythrocytes assessed as inhibition of [3H]hypoxanthine uptake after 48 hrs; format: functional, organism-based; procedure, shortened: as §1
Nucleic Acid [6] = test: Binding affinity to pUC18 DNA containing 50% AT assessed as middle of the integrated surface melting temperature at 1 uM by spectrophotometry analysis; format: nucleic-acid assay
Procedure, shortened: (§2)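 Drug at 1 μM was mixed with DNA at 15 μM base pairs (15:1 bp:drug) in TE with 5 mM NaCl. Absorbance at 260 nm was recorded from 30-97 °C at 0.5 °C/min, with readings every 0.5 °C. Curves were normalized, smoothed and differentiated. Tmmax = derivative peak maximum; Tmint = middle of the integrated area; Tm1/2 = middle of the peak at half height.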

Nucleic Acid [7] = test: Binding affinity to pUC18 DNA at pH 7.5 by UV-Vis spectrophotometry analysis; format: nucleic-acid assay
Procedure, shortened: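 A 10 μM drug solution was titrated at room temperature with linearized pUC18 DNA (50% AT), 0.1-50 μM base pairs final. Buffer was TE (10 mM Tris-HCl, 0.1 mM EDTA) with 5 mM NaCl, ionic strength 12 mM. UV-Vis absorption spectra were recorded at 220-380 nm. Kd = DNA concentration at which half the drug is bound.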

Nucleic Acid [8] = test: Binding affinity to pUC18 DNA containing 50% AT assessed as maximum melting temperature at 1 uM by spectrophotometry analysis; format: nucleic-acid assay; procedure, shortened: as §2
Nucleic Acid [9] = test: Binding affinity to polydAdT DNA containing 100% AT assessed as middle of the peak at half height melting temperature at 1 uM by spectrophotometry analysis; format: nucleic-acid assay; procedure, shortened: as §2
Plasmodium falciparum [10] = test: Antiplasmodial activity against chloroquine-susceptible Plasmodium falciparum 8425 infected in human erythrocytes assessed as inhibition of [3H]hypoxanthine uptake after 48 hrs; format: functional, organism-based; procedure, shortened: as §1
Plasmodium falciparum [11] = test: Antiplasmodial activity against chloroquine-susceptible Plasmodium falciparum L1 infected in human erythrocytes assessed as inhibition of [3H]hypoxanthine uptake after 48 hrs; format: functional, organism-based; procedure, shortened: as §1
Nucleic Acid [12] = test: Binding affinity to pUC18 DNA containing 50% AT assessed as middle of the peak at half height melting temperature at 1 uM by spectrophotometry analysis; format: nucleic-acid assay; procedure, shortened: as §2
Nucleic Acid [13] = test: Binding affinity to pUC18 DNA at pH 7.5 by spectrofluorimetry analysis; format: nucleic-acid assay
Procedure, shortened: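 A 1-10 μM drug solution was titrated at room temperature with linearized pUC18 DNA (50% AT), 0.1-50 μM base pairs final, in TE buffer with 5 mM NaCl (ionic strength 12 mM). Fluorescence used excitation at 320 nm and emission at 340-500 nm, corrected for buffer and instrument response. Kd = DNA concentration giving half-bound drug.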

Plasmodium berghei [14] = test: Antiplasmodial activity against Plasmodium berghei ANKA infected in Swiss mice (Mus musculus) assessed as reduction of parasitaemia at 10 mg/kg, intraperitoneal every day for 4 days; format: functional; settings: ip, 96 h
Plasmodium falciparum [15] = test: Antiplasmodial activity against chloroquine-susceptible Plasmodium falciparum K2 infected in human erythrocytes assessed as inhibition of [3H]hypoxanthine uptake after 48 hrs; format: functional, organism-based; procedure, shortened: as §1
Nucleic Acid [16] = test: Binding affinity to polydAdT DNA containing 100% AT assessed as maximum melting temperature at 1 uM by spectrophotometry analysis; format: nucleic-acid assay; procedure, shortened: as §2
Plasmodium falciparum [17] = test: Antiplasmodial activity against chloroquine-susceptible Plasmodium falciparum Bres infected in human erythrocytes assessed as inhibition of [3H]hypoxanthine uptake after 48 hrs; format: functional, organism-based; procedure, shortened: as §1
NCH89 = test: Antiproliferative activity against human carmustine-resistant NCH-89 cells assessed as BrdU incorporation after 48 hrs; format: functional, cell-based; settings: NCH89, 48 h
Procedure, shortened: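 NCH89 glioblastoma cells were seeded at 7 × 10^3 cells/well in replicate wells for 24 h. Compound was then added at 0.1-100 μM. After 48 h, BrdU was added at 100 μM final, and incorporation was detected with a BrdU labeling/detection kit.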

MRC5 = test: Cytotoxicity against human MRC5 after 3 days; format: cell-based; settings: MRC5, 72 h
Procedure, shortened: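 MRC-5SV2 cells were grown in Earle's MEM with 5% FCSi and plated at about 10^4 cells/well. After 3 days of incubation, viability was read fluorimetrically with resazurin (ex 550/em 590 nm). Growth reduction was expressed relative to untreated control wells, and CC50 was derived.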

Plasmodium falciparum [18] = test: Antiplasmodial activity against chloroquine-susceptible Plasmodium falciparum Voll infected in human erythrocytes assessed as inhibition of [3H]hypoxanthine uptake after 48 hrs; format: functional, organism-based; procedure, shortened: as §1
Nucleic Acid [19] = test: Binding affinity to polydAdT DNA containing 100% AT assessed as middle of the integrated surface melting temperature at 1 uM by spectrophotometry analysis; format: nucleic-acid assay; procedure, shortened: as §2
Mus musculus [20] = test: Toxicity in ip dosed Swiss mouse assessed as mortality at 30 mg/kg, ip; format: organism-based; parameters: dose 30 mg/kg, route intraperitoneal; settings: in vivo
Procedure, shortened: (§3)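 Peters 4-day suppressive test, P. berghei ANKA: 18-20 g mice infected iv with 2 × 10^6 parasitized red cells day 0; compounds freshly made in 10% DMSO in sterile PBS, given ip from 2 h postinfection and on days 1-3; daily dose 30 mg/kg or 50 mg/kg; deaths recorded.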

Plasmodium falciparum [21] = test: Antiplasmodial activity against chloroquine-susceptible Plasmodium falciparum NF54 infected in human erythrocytes assessed as inhibition of [3H]hypoxanthine uptake after 48 hrs; format: functional, organism-based
Procedure, shortened: (§4)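 Asynchronous ring-stage cultures in human A Rh+ erythrocytes (RPMI 1640, HEPES, NaHCO3, hypoxanthine, 0.5% Albumax II, 5% CO2, 37 C), 1% parasitemia; top final drug concentration 30 μM. After 24 h, [3H]-hypoxanthine (0.2 μCi/well) added, further 48 h incubation; plates freeze-thawed, harvested, uptake counted; IC50 calculated.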

Plasmodium berghei [22] = test: Antiplasmodial activity against Plasmodium berghei ANKA infected in Swiss mice (Mus musculus) assessed as reduction of parasitaemia at 50 mg/kg, intraperitoneally daily for 4 days; format: functional, organism-based; parameters: dose 50 mg/kg
Procedure, shortened: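 Swiss mice (18-20 g) infected intravenously on day 0 with 2 × 10^6 P. berghei ANKA parasitized red cells. Compound was freshly prepared in 10% DMSO in sterile PBS and given ip, first 2 h postinfection, then on days +1-3 (4-day suppressive test). On day +4, parasitemia was counted microscopically on Giemsa-stained tail-blood films.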

Mus musculus [23] = test: Toxicity in ip dosed Swiss mouse assessed as mortality at 50 mg/kg, ip; format: organism-based; parameters: dose 50 mg/kg, route intraperitoneal; settings: in vivo; procedure, shortened: as §3
Plasmodium falciparum [24] = test: Antiplasmodial activity against chloroquine-resistant Plasmodium falciparum Dd2 infected in human erythrocytes assessed as inhibition of [3H]hypoxanthine uptake after 48 hrs; format: functional, organism-based
Procedure, shortened: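 Ring-stage infected erythrocytes (0.5% parasitemia, 2.5% hematocrit) exposed to compounds 48 h, then radioactive hypoxanthine 24 h; radioactivity in precipitable material taken as proliferation index for IC50.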

Plasmodium falciparum [25] = test: Antiplasmodial activity against chloroquine-susceptible Plasmodium falciparum FCM29 infected in human erythrocytes assessed as inhibition of [3H]hypoxanthine uptake after 48 hrs; format: functional, organism-based; procedure, shortened: as §1
Plasmodium falciparum [26] = test: Antiplasmodial activity against chloroquine, pyrimethamine, cycloguanil-resistant Plasmodium falciparum K1 infected in human erythrocytes assessed as inhibition of [3H]hypoxanthine uptake after 48 hrs; format: functional, organism-based; procedure, shortened: as §4
Plasmodium falciparum [27] = test: Antiplasmodial activity against chloroquine-susceptible Plasmodium falciparum 3D7 infected in human erythrocytes assessed as inhibition of [3H]hypoxanthine uptake after 48 hrs; format: functional, organism-based
Procedure, shortened: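 Culture in RPMI 1640 with 10% human serum, 25 mM HEPES, 25 mM NaHCO3, A-positive blood, 10% O2/5% CO2/85% N2, 37 C. Isotopic microtest: 0.5% parasitemia, 1.5% hematocrit, 1 μCi tritiated hypoxanthine at time zero, 48 h; freeze-thaw lysis, filter harvest, scintillation count. IC50 = 50% uptake versus drug-free control, nonlinear regression of log dose-response curves.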

CCN(CC)CCCC(C)Nc1ccnc2cc(Cl)ccc12 (stereo unspecified) [CHLOROQUINE]
IC90 (Plasmodium falciparum [1]): 686 nM | IC90 (Plasmodium falciparum [2]): 44.4 nM | IC90 (Plasmodium falciparum [3]): 1130 nM | IC90 (Plasmodium falciparum [4]): 693 nM | IC90 (Plasmodium falciparum [5]): 483 nM | Tm (Nucleic Acid [6]): 73.7 °C | pKd (Nucleic Acid [7]): 5.12 | Tm (Nucleic Acid [8]): 73.2 °C | Tm (Nucleic Acid [9]): 47 °C | IC90 (Plasmodium falciparum [10]): 59.2 nM | IC90 (Plasmodium falciparum [11]): 418 nM | Tm (Nucleic Acid [12]): 74.7 °C | pKd (Nucleic Acid [13]): 5.05 | inhibition in vivo at 10 mg/kg (Plasmodium berghei [14]): 98.9% | IC90 (Plasmodium falciparum [15]): 912 nM | Tm (Nucleic Acid [16]): 46.9 °C | IC90 (Plasmodium falciparum [17]): 614 nM | pIC50 (NCH89): 4.39 | pIC50 (MRC5): 4.19 | IC90 (Plasmodium falciparum [18]): 316 nM | Tm (Nucleic Acid [19]): 46.6 °C

Clc1ccc2c(NCCNC(CCN3CCCCC3)c3ccccc3)ccnc2c1 (stereo unspecified)
pIC50 (Plasmodium falciparum [1]): 7.35 | IC90 (Plasmodium falciparum [1]): 73.1 nM | pIC50 (Plasmodium falciparum [2]): 7.96 | IC90 (Plasmodium falciparum [2]): 16 nM | pIC50 (Plasmodium falciparum [3]): 7.12 | IC90 (Plasmodium falciparum [3]): 205 nM | pIC50 (Plasmodium falciparum [4]): 7.36 | IC90 (Plasmodium falciparum [4]): 74.6 nM | pIC50 (Plasmodium falciparum [5]): 7.39 | IC90 (Plasmodium falciparum [5]): 68.9 nM | Tm (Nucleic Acid [6]): 74.4 °C | pKd (Nucleic Acid [7]): 6.00 | Activity (Mus musculus [20]): Toxic | Tm (Nucleic Acid [8]): 73 °C | pIC50 (Plasmodium falciparum [21]): 8.06 | Tm (Nucleic Acid [9]): 46.5 °C | Activity (Plasmodium berghei [22]): Active | Activity (Mus musculus [23]): Toxic | pIC50 (Plasmodium falciparum [10]): 8.10 | IC90 (Plasmodium falciparum [10]): 12.8 nM | pIC50 (Plasmodium falciparum [11]): 7.36 | IC90 (Plasmodium falciparum [11]): 73.5 nM | Tm (Nucleic Acid [12]): 75 °C | pIC50 (Plasmodium falciparum [24]): 7.62 | pKd (Nucleic Acid [13]): 5.40 | pIC50 (Plasmodium falciparum [15]): 7.24 | IC90 (Plasmodium falciparum [15]): 105 nM | Tm (Nucleic Acid [16]): 46 °C | pIC50 (Plasmodium falciparum [17]): 7.33 | IC90 (Plasmodium falciparum [17]): 76.7 nM | pIC50 (NCH89): 5.25 | pIC50 (MRC5): 5.10 | pIC50 (Plasmodium falciparum [18]): 7.41 | IC90 (Plasmodium falciparum [18]): 68.4 nM | pIC50 (Plasmodium falciparum [25]): 6.87 | IC90 (Plasmodium falciparum [25]): 296 nM | Tm (Nucleic Acid [19]): 46.4 °C | pIC50 (Plasmodium falciparum [26]): 7.49 | pIC50 (Plasmodium falciparum [27]): 8.00 | IC90 (Plasmodium falciparum [27]): 15.8 nM
